How the values were obtained:
[1] = biological target: T1, Mitogen-activated protein kinase kinase kinase 14 (Homo sapiens, UniProt Q99558); test: Inhibition of recombinant N-terminal GST-fused human NIK (319 to 947 residues) expressed in baculovirus expression system incubated for 120 mins in presence of ATP by ADP-glo based luminescence assay
In short: (§1)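 ADP-Glo luminescence assay with recombinant human MAP3K14. Buffer: Tris pH 7.5, 2 mM DTT, 2 mM MgCl₂, 100 µM Na₃VO₄, 0.02 mg/mL BSA, 5% DMSO; ATP 10 µM. Reaction 120 min at room temperature; ADP-Glo reagent 40 min, then detection reagent 40 min. Mean ± SD from two independent experiments.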
Target sequence in this assay (Q99558 whole entry, the tested form may be a part): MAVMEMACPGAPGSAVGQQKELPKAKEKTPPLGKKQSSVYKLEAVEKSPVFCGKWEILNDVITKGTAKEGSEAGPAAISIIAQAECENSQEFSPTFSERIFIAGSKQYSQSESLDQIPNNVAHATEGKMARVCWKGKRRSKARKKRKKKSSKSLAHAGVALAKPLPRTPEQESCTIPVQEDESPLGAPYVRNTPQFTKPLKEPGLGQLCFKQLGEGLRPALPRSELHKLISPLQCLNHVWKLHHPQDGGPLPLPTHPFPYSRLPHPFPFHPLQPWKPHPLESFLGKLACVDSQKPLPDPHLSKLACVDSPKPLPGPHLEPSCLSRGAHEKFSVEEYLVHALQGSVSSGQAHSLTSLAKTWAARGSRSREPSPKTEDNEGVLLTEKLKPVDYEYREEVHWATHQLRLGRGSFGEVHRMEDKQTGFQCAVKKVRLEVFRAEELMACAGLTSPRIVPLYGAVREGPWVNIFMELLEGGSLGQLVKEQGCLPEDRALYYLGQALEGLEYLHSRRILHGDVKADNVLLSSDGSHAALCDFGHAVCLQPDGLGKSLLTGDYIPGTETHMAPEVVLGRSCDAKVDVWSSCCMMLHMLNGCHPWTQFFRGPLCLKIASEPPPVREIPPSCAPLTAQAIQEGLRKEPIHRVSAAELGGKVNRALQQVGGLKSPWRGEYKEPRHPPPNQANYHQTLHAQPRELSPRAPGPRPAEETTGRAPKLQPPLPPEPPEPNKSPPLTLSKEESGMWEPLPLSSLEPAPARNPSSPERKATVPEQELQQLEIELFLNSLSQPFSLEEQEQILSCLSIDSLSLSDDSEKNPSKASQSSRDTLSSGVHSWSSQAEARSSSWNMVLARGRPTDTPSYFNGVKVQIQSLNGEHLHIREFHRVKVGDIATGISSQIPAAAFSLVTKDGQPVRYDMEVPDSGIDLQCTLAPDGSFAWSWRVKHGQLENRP

J774 = test: Antiinflammatory activity in mouse J774 cells assessed as inhibition of LPS-induced NO production at 1 uM preincubated for 2 hrs followed by LPS stimulation and measured after 22 hrs by Griess reagent based assay relative to control; type: functional
In short: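 J774 macrophages seeded at 2*10^4 cells/mL, 24 h at 37 °C 5% CO₂; compound in DMSO at 1 µM, 3 replicate wells, 2 h pre-incubation, then LPS at 1 ug/mL final for 22 h. Supernatant nitrite read with Griess reagent at 540 nm against a sodium nitrite standard curve. Inhibition % = (model − compound)/(model − control) NO ×100; mean ± SD, three independent experiments.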

T-cell [2] = test: Antiinflammatory activity in mouse T cells assessed as inhibition of conA-induced induced T cell proliferation at 2 uM incubated for 48 hrs by CCK8 assay relative to control; type: functional
T-cell [3] = test: Antiinflammatory activity in mouse T cells assessed as inhibition of conA-induced induced T cell proliferation at 0.4 uM incubated for 48 hrs by CCK8 assay relative to control; type: functional
[4] = Intrinsic clearance in human liver microsomes assessed per mg of protein incubated for 10 mins followed by potassium phosphate buffer addition and measured after 5 to 60 mins by LC-MS/MS analysis; type: ADME, Microsome; conditions: read-out: CLH
In short: (§2)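 Rat, dog, monkey or human liver microsomes pre-incubated with compound at 37 °C for 10 min; reaction started after pre-warming and stopped at 5, 15, 30, 60 min with chilled quench containing tolbutamide and labetalol. No-cofactor control in 100 mM potassium phosphate for 60 min. LC-MS/MS analysis; first-order fit: k = −slope, T1/2 = 0.693/k, CLint = k/microsomal protein concentration.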

[5] = biological target: T1, Mitogen-activated protein kinase kinase kinase 14; test: Inhibition of NIK (unknown origin); in short: as §1
Target sequence in this assay (Q99558 whole entry, the tested form may be a part): as above

[6] = Elimination half life in human liver microsomes incubated for 10 mins followed by potassium phosphate buffer addition and measured after 5 to 60 mins by LC-MS/MS analysis; type: ADME, Microsome; conditions: read-out: beta t1/2; in short: as §2
[7] = Elimination half life in monkey liver microsomes incubated for 10 mins followed by potassium phosphate buffer addition and measured after 5 to 60 mins by LC-MS/MS analysis; type: ADME, Macaca mulatta, Microsome; conditions: rhesus monkey, read-out: beta t1/2; in short: as §2
[8] = Elimination half life in dog liver microsomes incubated for 10 mins followed by potassium phosphate buffer addition and measured after 5 to 60 mins by LC-MS/MS analysis; type: ADME, Canis lupus familiaris, Microsome; conditions: read-out: beta t1/2; in short: as §2
[9] = Elimination half life in rat liver microsomes incubated for 10 mins followed by potassium phosphate buffer addition and measured after 5 to 60 mins by LC-MS/MS analysis; type: ADME, Microsome; conditions: read-out: beta t1/2; in short: as §2
[10] = Intrinsic clearance in monkey liver microsomes assessed as per mg of protein incubated for 10 mins followed by potassium phosphate buffer addition and measured after 5 to 60 mins by LC-MS/MS analysis; type: ADME, Macaca mulatta, Microsome; conditions: rhesus monkey, read-out: CLH; in short: as §2
[11] = Intrinsic clearance in dog liver microsomes assessed as per mg of protein incubated for 10 mins followed by potassium phosphate buffer addition and measured after 5 to 60 mins by LC-MS/MS analysis; type: ADME, Canis lupus familiaris, Microsome; conditions: read-out: CLH; in short: as §2
[12] = Intrinsic clearance in rat liver microsomes assessed as per mg of protein incubated for 10 mins followed by potassium phosphate buffer addition and measured after 5 to 60 mins by LC-MS/MS analysis; type: ADME, Microsome; conditions: read-out: CLH; in short: as §2
[13] = Intrinsic hepatic clearance in human; type: ADME
In short: (§3)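 Scaled from microsomal intrinsic clearance: CLint,in vitro × microsomal protein per g liver × liver weight per kg body weight.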

[14] = Intrinsic hepatic clearance in monkey; type: ADME, Macaca mulatta; conditions: rhesus monkey, in vivo; in short: as §3
[15] = Intrinsic hepatic clearance in dog; type: ADME, Canis lupus familiaris; conditions: in vivo; in short: as §3
[16] = Intrinsic hepatic clearance in rat; type: ADME; conditions: in vivo; in short: as §3
[17] = biological target: T1, Mitogen-activated protein kinase kinase kinase 14; test: Inhibition of NIK in human BEAS2B cells assessed as reduction in LPS-induced IL-6 level preincubated for 8 hrs followed by LPS stimulation and measured after 24 hrs by ELISA; type: cell-based
In short: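 BEAS-2B cells were grown in DMEM with 10% FBS, seeded at 5000 cells/well, and cultured 24 h at 37 °C in 5% CO2. Compounds were given at 7 concentrations from 10 μM to 0.014 μM (3 replicate wells), with dexamethasone as positive control. After 8 h, LPS (20 μg/mL solution) was added for 24 h. Supernatant IL-6 was read by human IL-6 ELISA; two biological replicates.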
Target sequence in this assay (Q99558 whole entry, looked up, the tested form may be a part): as the sequence (Q99558 whole entry, the tested form may be a part) above

[18] = biological target: T1, Mitogen-activated protein kinase kinase kinase 14; test: Inhibition of recombinant N-terminal GST-fused human NIK (319 to 947 residues) expressed in baculovirus expression system assessed as residual activity at 1 uM incubated for 120 mins in presence of ATP by ADP-glo based luminescence assay relative to control
Target sequence in this assay (Q99558 whole entry, looked up, the tested form may be a part): as the sequence (Q99558 whole entry, the tested form may be a part) above

T-cell [19] = test: Growth inhibition of mouse T cells at 10 uM after 48 hrs by CCK8 assay; type: cell-based
In short: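 Unstimulated mouse splenic T cells exposed to compound at 10 µM. Growth read by CCK-8 absorbance; […]. Mean ± SD, three independent experiments.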

SMILES	IC50 [1] [nM]	inhibition at 1 µM (J774) [%]	inhibition at 2 µM (T-cell [2]) [%]	inhibition at 0.4 µM (T-cell [3]) [%]	further results
C[C@@H]1CN(c2ccc(C#CC(C)(O)c3nccs3)cc2Nc2ncnc3[nH]ccc23)CCN1 (some centres not stated)	209				
COCCN(C)c1ccc(C#CC(C)(O)c2nccs2)cc1Nc1ncnc2[nH]ccc12 (configuration not stated)	72.4	48	27.9	13.3	
CN1CCCN(c2ccc(C#CC(C)(O)c3nccs3)cc2Nc2ncnc3[nH]ccc23)CC1 (configuration not stated)	60.1	67.3	47.7	35.5	
CC(O)(C#Cc1ccc(N2CCN(S(=O)(=O)C3CC3)CC2)c(Nc2ncnc3[nH]ccc23)c1)c1nccs1 (configuration not stated)	16.2	37.2	32.3	16.9	
CC(O)(C#Cc1ccc(N2CCOCC2)c(Nc2ncnc3[nH]ncc23)c1)c1nccs1 (configuration not stated)	8.63	35.9	24.7	14.8	
C[C@H]1CN(c2ccc(C#CC(C)(O)c3nccs3)cc2Nc2ncnc3[nH]ccc23)CCN1 (some centres not stated)	69.2	62.9	49.5	38	
CC(O)(C#Cc1ccc(N2CC3CC2CN3)c(Nc2ncnc3[nH]ccc23)c1)c1nccs1 (configuration not stated)	200				
O=C(Nc1ccc(N2CCOCC2)c(Nc2ncnc3[nH]ccc23)c1)NC1CCCC1					Activity [18]: 76.4%
OC1(C#Cc2ccc(N3CCOCC3)c(Nc3ncnc4[nH]ccc34)c2)CCCC1	645				
CC(O)(C#Cc1ccc(N2CCNCC2)c(Nc2ncnc3[nH]ccc23)c1)c1nccs1 (configuration not stated)	47.9	68	39.9	20.3	
O=C(Nc1ccc(N2CCOCC2)c(Nc2ncnc3[nH]ccc23)c1)C1CCCC1					Activity [18]: 77.3%
CC(O)(C(=O)Nc1ccc(N2CCOCC2)c(Nc2ncnc3[nH]ccc23)c1)c1nccs1 (configuration not stated)	1400				
CC(O)(C#Cc1ccc(N2CCOCC2)c(Nc2ccnc3[nH]ccc23)c1)c1nccs1 (configuration not stated)	6.59	60.4	50.2	19	
CC(C)(O)C#Cc1ccc(N2CCOCC2)c(Nc2ncnc3[nH]ccc23)c1	2710				
CC(=O)N1CCN(c2ccc(C#CC(C)(O)c3nccs3)cc2Nc2ncnc3[nH]ccc23)CC1 (configuration not stated)	17.8	29.3	31.5	16.2	
CN(C)CCN(C)c1ccc(C#CC(C)(O)c2nccs2)cc1Nc1ncnc2[nH]ccc12 (configuration not stated)	484				
CCN1CCN(c2ccc(C#CC(C)(O)c3nccs3)cc2Nc2ncnc3[nH]ccc23)CC1 (configuration not stated)	34.5	67.4	33.7	24.1	
C[C@@](O)(C#Cc1ccc(N2CCOCC2)c(Nc2ncnc3[nH]ccc23)c1)c1nccs1	12	100	61.2	37.6	Activity (T-cell [19]): Toxic
C[C@](O)(C#Cc1ccc(N2CCOCC2)c(Nc2ncnc3[nH]ccc23)c1)c1nccs1	136	74.3	60.1	39.5	Activity (T-cell [19]): Non-Toxic

Continued, in another order:

IC50 [1] [nM]	SMILES	inhibition at 1 µM (J774) [%]	inhibition at 2 µM (T-cell [2]) [%]	inhibition at 0.4 µM (T-cell [3]) [%]	further results
112	CC(O)(C#Cc1ccc(OC2CCOCC2)c(Nc2ncnc3[nH]ccc23)c1)c1nccs1 (configuration not stated)	68.3	42.9	19.9	
8.22	CCS(=O)(=O)N1CCN(c2ccc(C#CC(C)(O)c3nccs3)cc2Nc2ncnc3[nH]ccc23)CC1 (configuration not stated)	34.5	32.5	14	
11.4	CC(O)(C#Cc1ccc(N2CCOCC2)c(Nc2ccnc(N)n2)c1)c1nccs1 (configuration not stated)	58.5	31.4	27.4	
2240	CC(O)(C#Cc1ccc(N2CCOCC2)c(Nc2ncnc3[nH]ccc23)c1)C1CCCC1 (configuration not stated)				
4.7	CC(O)(C#Cc1ccc2c(c1)N(c1nc(N)ncc1Cl)CC2)c1nccs1 (configuration not stated)	43.9	59.6	19	microsomal CLint [4]: 40.8 µL/min/mg; Ki [5]: 0.4 nM; half-life [6]: 33.9 min; half-life [7]: 6.66 min; half-life [8]: 7.22 min; half-life [9]: 9.82 min; microsomal CLint [10]: 208 µL/min/mg; microsomal CLint [11]: 192 µL/min/mg; microsomal CLint [12]: 141 µL/min/mg; CLH [13]: 38.6 mL/min/kg; CLH [14]: 300 mL/min/kg; CLH [15]: 276 mL/min/kg; CLH [16]: 254 mL/min/kg; inhibition [17]: Dose-dependent effect
705	CN1CCC(Oc2ccc(C#CC(C)(O)c3nccs3)cc2Nc2ncnc3[nH]ccc23)CC1 (configuration not stated)				
22.5	CN(C)c1ccc(C#CC(C)(O)c2nccs2)cc1Nc1ncnc2[nH]ccc12 (configuration not stated)				
78.3	CN1CCN(c2ccc(C#CC(C)(O)c3nccs3)cc2Nc2ncnc3[nH]ccc23)CC1 (configuration not stated)	78.5	43.7	33	
1270	OC1(C#Cc2ccc(N3CCOCC3)c(Nc3ncnc4[nH]ccc34)c2)CCCCC1				
179	CC(O)(C#Cc1ccc(N2CCOCC2)c(Nc2ncnc3sccc23)c1)c1nccs1 (configuration not stated)				
15.3	CC(O)(C#Cc1ccc(N2CCC(N3CCOCC3)CC2)c(Nc2ncnc3[nH]ccc23)c1)c1nccs1 (configuration not stated)	57.7	34.5	32.2	
107	CC(O)(C#Cc1ccc(N2CCCC2)c(Nc2ncnc3[nH]ccc23)c1)c1nccs1 (configuration not stated)				
1640	CC(O)(C#Cc1cccc(Nc2ncnc3[nH]ccc23)c1)c1nccs1 (configuration not stated)				
50.4	CC(O)(C#Cc1ccc(N2CCOCC2)c(Nc2ncnc3[nH]ccc23)c1)c1cccs1 (configuration not stated)				
1380	CC(O)(C#Cc1ccc(N2CCOCC2)c(Nc2c(F)cnc3[nH]ccc23)c1)c1nccs1 (configuration not stated)				
> 10000	CC(O)(C#Cc1ccc(N2CCOCC2)c(Nc2c(Cl)cnc3[nH]ccc23)c1)c1nccs1 (configuration not stated)				

Reference: ChEMBL document CHEMBL4616671, “Identification of N-Phenyl-7H-pyrrolo[2,3-d]pyrimidin-4-amine Derivatives as Novel, Potent, and Selective NF-κB Inducing Kinase (NIK) Inhibitors for the Treatment of Psoriasis” (J Med Chem, 2020)
